One molecule from ChEMBL document CHEMBL1148948, “Biotransformation of nobiletin by Aspergillus niger and the antimutagenic activity of a metabolite, 4'-hydroxy-5,6,7,8,3'-pentamethoxyflavone” (2004) can be followed below.

Experiment [1] has as its system Salmonella typhimurium. The experiment can be described thus: Antimutagenic activity in Salmonella Typhimurium TA1535 carrying pSK1002 containing umuC'-lacZ fused gene assessed as suppression of furyfuramide-induced SOS response to alteration in DNA synthesis at 0.6 mM measured by beta-galactosidase activity by Umu test. Format: functional, Salmonella enterica subsp. enterica serovar Typhimurium. The procedure, abridged: (§1)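 S. typhimurium TA1535/pSK1002 (umuC′-′lacZ fusion on the plasmid). The overnight culture was diluted 50-fold in fresh TGA medium and grown at 37 °C to A600 0.25-0.30. SOS induction was read as β-galactosidase activity in Miller units. The S9 mix used rat liver S9 (phenobarbital/5,6-benzoflavone-pretreated males) with G-6-P, NADH and NADPH cofactors.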

Experiment [2] has as its system Salmonella typhimurium. Nature of the experiment: Inhibition of MeIQ-induced SOS response to alteration in DNA synthesis in Salmonella Typhimurium TA1535 carrying pSK1002 containing umuC'-lacZ fused gene at 0.6 mM. Format: functional, Salmonella enterica subsp. enterica serovar Typhimurium. On the set-up: scale not given: the % may be the effect or the level left. The procedure, abridged:
as §1

For experiment [3], the system named is Salmonella typhimurium. Nature of the experiment: Antimutagenic activity in Salmonella Typhimurium TA1535 carrying pSK1002 containing umuC'-lacZ fused gene assessed as suppression of activated Trp-P-1-induced SOS response to alteration in DNA synthesis at 0.3 mM measured by beta-galactosidase activity by Umu test. The class given is functional, Salmonella enterica subsp. enterica serovar Typhimurium. An outline of the steps:
as §1

Experiment [4] has as its system Salmonella typhimurium. Nature of the experiment: Inhibition of activated Trp-P-1-induced SOS response to alteration in DNA synthesis in Salmonella Typhimurium TA1535 carrying pSK1002 containing umuC'-lacZ fused gene at 0.6 mM. Format: functional, Salmonella enterica subsp. enterica serovar Typhimurium. The arrangement: scale not given: the % may be the effect or the level left. The procedure, abridged:
as §1

In experiment [5] the test system is Salmonella typhimurium. Nature of the experiment: Antimutagenic activity in Salmonella Typhimurium TA1535 carrying pSK1002 containing umuC'-lacZ fused gene assessed as suppression of 0.1 j/M2 UV light-induced SOS response to alteration in DNA synthesis at 0.6 mM measured by beta-galactosidase activity by Umu test. Format: functional, Salmonella enterica subsp. enterica serovar Typhimurium. An outline of the steps:
as §1

Experiment [6] concerns Salmonella typhimurium. The experiment can be described thus: Inhibition of furyfuramide-induced SOS response to alteration in DNA synthesis in Salmonella Typhimurium TA1535 carrying pSK1002 containing umuC'-lacZ fused gene at 0.6 mM. The class given is functional, Salmonella enterica subsp. enterica serovar Typhimurium. The arrangement: scale not given: the % may be the effect or the level left. An outline of the steps: as §1

Experiment [7] has as its system Salmonella typhimurium. The experiment can be described thus: Antimutagenic activity in Salmonella Typhimurium TA1535 carrying pSK1002 containing umuC'-lacZ fused gene assessed as suppression of Trp-P-1-induced SOS response to alteration in DNA synthesis measured by beta-galactosidase activity by Umu test. The class given is functional, organism-based. To be noted: Salmonella enterica subsp. enterica serovar Typhimurium. An outline of the steps: as §1

Experiment [8] relates to Salmonella typhimurium. The experiment can be described thus: Antimutagenic activity in Salmonella Typhimurium TA1535 carrying pSK1002 containing umuC'-lacZ fused gene assessed as suppression of MeIQ-induced SOS response to alteration in DNA synthesis measured by beta-galactosidase activity by Umu test. The class given is functional, organism-based. As to conditions: Salmonella enterica subsp. enterica serovar Typhimurium. An outline of the steps:
as §1

For experiment [9], the system named is Salmonella typhimurium. The experiment can be described thus: Antimutagenic activity in Salmonella Typhimurium TA1535 carrying pSK1002 containing umuC'-lacZ fused gene assessed as suppression of MeIQ-induced SOS response to alteration in DNA synthesis at 0.6 mM measured by beta-galactosidase activity by Umu test. The class given is functional, Salmonella enterica subsp. enterica serovar Typhimurium. The procedure, abridged:
as §1

Experiment [10] relates to Salmonella typhimurium. Nature of the experiment: Antimutagenic activity in Salmonella Typhimurium TA1535 carrying pSK1002 containing umuC'-lacZ fused gene assessed as suppression of activated Trp-P-1-induced SOS response to alteration in DNA synthesis at 0.6 mM measured by beta-galactosidase activity by Umu test. Format: functional, Salmonella enterica subsp. enterica serovar Typhimurium. An outline of the steps: as §1

Experiment [11] relates to Salmonella typhimurium. Nature of the experiment: Inhibition of activated MeIQ-induced SOS response to alteration in DNA synthesis in Salmonella Typhimurium TA1535 carrying pSK1002 containing umuC'-lacZ fused gene at 0.6 mM. Format: functional, Salmonella enterica subsp. enterica serovar Typhimurium. The arrangement: scale not given: the % may be the effect or the level left. The procedure, abridged:
as §1

Experiment [12] deals with Salmonella typhimurium. Nature of the experiment: Antimutagenic activity in Salmonella Typhimurium TA1535 carrying pSK1002 containing umuC'-lacZ fused gene assessed as suppression of activated MeIQ-induced SOS response to alteration in DNA synthesis at 0.3 mM measured by beta-galactosidase activity by Umu test. The class given is functional, Salmonella enterica subsp. enterica serovar Typhimurium. The procedure, abridged: as §1

Experiment [13] has as its system Salmonella typhimurium. Nature of the experiment: Inhibition of activated Trp-P-1-induced SOS response to alteration in DNA synthesis in Salmonella Typhimurium TA1535 carrying pSK1002 containing umuC'-lacZ fused gene. The class given is functional, Salmonella enterica subsp. enterica serovar Typhimurium. To be noted: Salmonella enterica, read-out: ID50 (the source's name). The procedure, abridged:
as §1

Experiment [14] relates to Salmonella typhimurium. Nature of the experiment: Antimutagenic activity in Salmonella Typhimurium TA1535 carrying pSK1002 containing umuC'-lacZ fused gene assessed as suppression of Trp-P-1-induced SOS response to alteration in DNA synthesis at 0.05 mM measured by beta-galactosidase activity by Umu test. Format: functional, Salmonella enterica subsp. enterica serovar Typhimurium. The procedure, abridged: as §1

The subject of experiment [15] is Salmonella typhimurium. Nature of the experiment: Antimutagenic activity in Salmonella Typhimurium TA1535 carrying pSK1002 containing umuC'-lacZ fused gene assessed as suppression of activated Trp-P-1-induced SOS response to alteration in DNA synthesis at 0.05 mM measured by beta-galactosidase activity by Umu test. The class given is functional, Salmonella enterica subsp. enterica serovar Typhimurium. The procedure, abridged:
as §1

Experiment [16] has as its system Salmonella typhimurium. The experiment can be described thus: Antimutagenic activity in Salmonella Typhimurium TA1535 carrying pSK1002 containing umuC'-lacZ fused gene assessed as suppression of activated MeIQ-induced SOS response to alteration in DNA synthesis at 0.1 mM measured by beta-galactosidase activity by Umu test. Format: functional, Salmonella enterica subsp. enterica serovar Typhimurium. An outline of the steps: as §1

Experiment [17] relates to Salmonella typhimurium. The experiment can be described thus: Antimutagenic activity in Salmonella Typhimurium TA1535 carrying pSK1002 containing umuC'-lacZ fused gene assessed as suppression of 0.1 j/M2 UV light-induced SOS response to alteration in DNA synthesis at 0.3 mM measured by beta-galactosidase activity by Umu test. Format: functional, Salmonella enterica subsp. enterica serovar Typhimurium. An outline of the steps:
as §1

Experiment [18] deals with Salmonella typhimurium. The experiment can be described thus: Inhibition of MeIQ-induced SOS response to alteration in DNA synthesis in Salmonella Typhimurium TA1535 carrying pSK1002 containing umuC'-lacZ fused gene. Format: functional, Salmonella enterica subsp. enterica serovar Typhimurium. To be noted: Salmonella enterica, read-out: ID50 (the source's name). The procedure, abridged:
as §1

Calls of active or inactive are those of the source. The calls are words filed in the database; no cut-off is given here.

`COc1cc(-c2cc(=O)c3c(OC)c(OC)c(OC)c(OC)c3o2)ccc1O`: the Activity is 443.7 Miller_unit with Salmonella typhimurium [1]; 80.9% with Salmonella typhimurium [2]; 182.4 Miller_unit with Salmonella typhimurium [3]; 76.4% in the experiment on Salmonella typhimurium [4]; 495.7 Miller_unit in the experiment on Salmonella typhimurium [5]; 28.7% in the experiment on Salmonella typhimurium [6]. For the same molecule, the Activity in the experiment with Salmonella typhimurium [9] is 163.9 Miller_unit; with Salmonella typhimurium [10], 118.5 Miller_unit; in the experiment with Salmonella typhimurium [11] it was 58.2%; in the experiment on Salmonella typhimurium [12], 243.5 Miller_unit; in the experiment on Salmonella typhimurium [14], 299.6 Miller_unit; in the experiment on Salmonella typhimurium [15], 283.7 Miller_unit. Moreover, the Activity was found to be 376.3 Miller_unit in the experiment with Salmonella typhimurium [16] and 563.5 Miller_unit with Salmonella typhimurium [17]. Further, the outcome in the experiment on Salmonella typhimurium [7] and in the experiment with Salmonella typhimurium [8] was Active. Moreover, the IC50 was 340 µM in the experiment on Salmonella typhimurium [13] and 40 µM with Salmonella typhimurium [18].
